Entries after “also recorded” stand apart in the source; their conditions may differ. Blank lines part the entries; values can stand above or below the compound they belong to.
Columns and labels:
[1] = test system: normal cell lines; details: cited from earlier work
[2] = molecular target: T1, α-glucosidase (Saccharomyces cerevisiae, UniProt P53341); details: read-out: α-glucosidase IC50; Fig. 1; cited from earlier work
[3] = molecular target: T1, α-glucosidase; details: kinetic studies; cited from earlier work
[4] = molecular target: α-Glucosidase (derived from Saccharomyces cerevisiae; EC3.2.1.20) (Saccharomyces cerevisiae, UniProt P53341); assay: In vitro α-glucosidase inhibitory study; assay type: biochemical
Sequence of α-Glucosidase (derived from Saccharomyces cerevisiae; EC3.2.1.20) (P53341 whole entry): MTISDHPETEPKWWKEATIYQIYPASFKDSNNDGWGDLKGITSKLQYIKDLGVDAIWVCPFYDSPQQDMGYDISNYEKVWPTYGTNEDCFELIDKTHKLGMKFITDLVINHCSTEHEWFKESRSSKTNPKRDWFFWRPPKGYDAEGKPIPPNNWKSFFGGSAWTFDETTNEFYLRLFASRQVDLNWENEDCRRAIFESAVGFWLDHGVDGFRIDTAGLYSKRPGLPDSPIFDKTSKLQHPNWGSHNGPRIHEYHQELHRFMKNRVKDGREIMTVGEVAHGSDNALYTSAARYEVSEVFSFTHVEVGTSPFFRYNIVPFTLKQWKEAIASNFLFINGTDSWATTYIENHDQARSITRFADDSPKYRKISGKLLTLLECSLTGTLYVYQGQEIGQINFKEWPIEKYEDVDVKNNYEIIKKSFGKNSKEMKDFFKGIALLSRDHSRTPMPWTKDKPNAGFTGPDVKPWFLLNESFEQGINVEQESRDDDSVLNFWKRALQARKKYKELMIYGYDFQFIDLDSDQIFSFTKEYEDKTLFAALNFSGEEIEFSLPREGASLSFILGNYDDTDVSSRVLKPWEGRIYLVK

[5] = molecular target: T1, α-glucosidase; assay: Kinetic studies of α-glucosidase; assay type: biochemical
[6] = molecular target: T1, α-glucosidase; assay: Fluorescence spectroscopy measurements; assay type: binding; details: 0–500 nM, excitation 280 nm, phosphate buffer pH 6.8
Summary of the method: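 Fixed amount of yeast α-glucosidase in 3.0 ml with test compound at 0–500 nM, equilibrated 10 min. Steady-state emission spectra recorded 300–500 nm with excitation at 280 nm in a 1.0 cm quartz cell. Buffer-only spectra without enzyme subtracted as background.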

[7] = molecular target: T1, α-glucosidase; assay: Thermodynamic analysis of the binding of compound 8g to α-glucosidase
Summary of the method: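 Fluorescence intensity of yeast α-glucosidase at 340 nm followed over 298–338 K, with or without test compound (pH 6.8), under a two-state N↔U model. Denatured fraction, apparent K and ΔG° = −RT ln K were calculated, then fitted to the integrated Gibbs–Helmholtz equation (ΔCp 11.6 kJ/mol K). This gave Tm (half-denatured), ΔH°m and ΔS°m, with ΔH = TmΔS.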

[8] = test system: male Wistar rats; assay: In vivo hypoglycemic activity assay; set-up: species or system rat; details: for blood glucose effect (area under curve) vs negative control: sucrose 7.5 g/kg, one-way ANOVA
Summary of the method: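 Sucrose 7.5 g/kg was given 30 min later. Tail-vein glucose measured by glucometer at 0, 30, 45, 60 and 120 min. Area under curve compared by one-way ANOVA; mean ± SD.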

[9] = cited from earlier work

T1 sequence (P53341 whole entry): as above

Compound: O=C(NN=Cc1cn(-c2ccccc2)nc1-c1ccc([N+](=O)[O-])cc1)c1cc2ccccc2o1 [B, N’-((3-(4-nitrophenyl)−1-phenyl-1H-pyrazol-4-yl)methylene)benzofuran-2-carbohydrazide]
cytotoxicity to normal cell lines [1]: non-toxic

Compound: O=C(Cn1c(-c2ccc(Cl)cc2)nc2ccccc2c1=O)NN=Cc1cn(-c2ccccc2)nc1-c1ccc(Br)cc1 [E, N’-((3-(4-bromophenyl)−1-phenyl-1H-pyrazol-4-yl)methylene)−2-(2-(4-chlorophenyl)−4-oxoquinazolin-3(4H)-yl)acetohydrazide]
IC50 [2]: 60.5 µM | mechanism of α-glucosidase inhibition [3]: competitive mechanism

IC50 [4]: 36.4 ± 0.2 µM
Compound: Cc1ccc(-c2cc(C(=O)NN=CC(O)C(O)C(O)C(O)CO)n[nH]2)cc1 (stereo not drawn) [Compound 8j, N’-(2,3,4,5,6-Pentahydroxyhexylidene)−5-(p-tolyl)−1H-pyrazole-3-carbohydrazide]

IC50 [4]: 0.5 µM | inhibition of α-glucosidase, times more potently than acarbose ([4]; relative to acarbose): 1500 times | Ki [5]: 0.46 µM | fluorescence intensity of α-glucosidase [6]: increased intensity | shift in the emission wavelength (λmax 340 nm) [6]: did not show significant shift | Tm of α-glucosidase ([7]; 60 nM compound): 314 K | ΔSm° of α-glucosidase denaturation ([7]; 60 nM compound): 328.6 J mol^−1 K^−1 | Tm of α-glucosidase ([7]; 250 nM compound): 309 K | ΔSm° of α-glucosidase denaturation ([7]; 250 nM compound): 466.9 J mol^−1 K^−1 | Tm of α-glucosidase ([7]; 500 nM compound): 304 K | ΔHm° of α-glucosidase denaturation ([7]; 500 nM compound): 37.55 kcal/mol | ΔSm° of α-glucosidase denaturation ([7]; 500 nM compound): 516.4 J mol^−1 K^−1
Compound: O=C(NN=CC(O)C(O)C(O)C(O)CO)c1cc(-c2ccc(Cl)cc2Cl)[nH]n1 (stereo not drawn) [Compound 8g, 5-(2,4-Dichlorophenyl)-N’-(2,3,4,5,6-pentahydroxyhexylidene)−1H-pyrazole-3-carbohydrazide]
type of inhibition ([5]; Lineweaver-Burk plot: Km increased, Vmax unchanged): competitive manner; also recorded: competitive inhibitor | blood sugar levels in rats ([8]; doses comparable to acarbose): capable of lowering blood sugar levels; also recorded: effectively reduced | blood glucose effect (area under curve) vs negative control ([8]; rat, oral 2.5 mg/kg): did not significantly differ | blood glucose effect (area under curve) vs negative control ([8]; rat, oral 5 mg/kg, p-value < 0.05): significantly different | blood glucose effect (area under curve) vs negative control ([8]; rat, oral 10 mg/kg, p-value < 0.05): significantly different | effectiveness of 5 and 10 mg/kg doses vs each other and vs acarbose (5 mg/kg) ([8]; rat, oral, sucrose tolerance test): did not significantly differ

IC50 [4]: 80.5 ± 0.7 µM
Compound: O=C(NN=CC(O)C(O)C(O)C(O)CO)c1cc(-c2ccc([N+](=O)[O-])cc2)[nH]n1 (stereo not drawn) [Compound 8h, 5-(4-Nitrophenyl)-N’-(2,3,4,5,6-pentahydroxyhexylidene)−1H-pyrazole-3-carbohydrazide]

IC50 [4]: 12.1 ± 0.5 µM
Compound: Cc1cccc(-c2cc(C(=O)NN=CC(O)C(O)C(O)C(O)CO)n[nH]2)c1 (stereo not drawn) [Compound 8i, N’-(2,3,4,5,6-Pentahydroxyhexylidene)−5-(m-tolyl)−1H-pyrazole-3-carbohydrazide]

IC50 [4]: 2.3 µM
Compound: COc1ccc(-c2cc(C(=O)NN=CC(O)C(O)C(O)C(O)CO)n[nH]2)cc1 (stereo not drawn) [Compound 8l, 5-(4-Methoxyphenyl)-N’-(2,3,4,5,6-pentahydroxyhexylidene)−1H-pyrazole-3-carbohydrazide]

IC50 [4]: 1 µM
Compound: O=C(NN=CC(O)C(O)C(O)C(O)CO)c1cc(-c2ccc(Cl)cc2)[nH]n1 (stereo not drawn) [Compound 8e, 5-(4-Chlorophenyl)-N’-(2,3,4,5,6-pentahydroxyhexylidene)−1H-pyrazole-3-carbohydrazide]

IC50 [4]: 35.2 ± 0.5 µM
Compound: O=C(NN=CC(O)C(O)C(O)C(O)CO)c1cc(-c2ccc(Br)cc2)[nH]n1 (stereo not drawn) [Compound 8f, 5-(4-Bromophenyl)-N’-(2,3,4,5,6-pentahydroxyhexylidene)−1H-pyrazole-3-carbohydrazide]

IC50 [4]: 1.2 µM
Compound: O=C(NN=CC(O)C(O)C(O)C(O)CO)c1cc(-c2ccccc2)[nH]n1 (stereo not drawn) [Compound 8a, N’-(2,3,4,5,6-Pentahydroxyhexylidene)−5-phenyl-1H-pyrazole-3-carbohydrazide]

IC50 [4]: 60.6 ± 1 µM
Compound: O=C(NN=CC(O)C(O)C(O)C(O)CO)c1cc(-c2ccc(F)cc2)[nH]n1 (stereo not drawn) [Compound 8d, 5-(4-Fluorophenyl)-N’-(2,3,4,5,6-pentahydroxyhexylidene)−1H-pyrazole-3-carbohydrazide]

IC50 [4]: 438.6 ± 0.1 µM
Compound: COc1ccc(-c2cc(C(=O)NN=CC(O)C(O)C(O)C(O)CO)n[nH]2)cc1OC (stereo not drawn) [Compound 8m, 5-(3,4-Dimethoxyphenyl)-N’-(2,3,4,5,6-pentahydroxyhexylidene)−1H-pyrazole-3-carbohydrazide]

IC50 [4]: 4.2 ± 0.1 µM
Compound: O=C(NN=CC(O)C(O)C(O)C(O)CO)c1cc(-c2ccccc2Cl)[nH]n1 (stereo not drawn) [Compound 8c, 5-(2-Chlorophenyl)-N’-(2,3,4,5,6-pentahydroxyhexylidene)−1H-pyrazole-3-carbohydrazide]

IC50 [4]: 53.9 ± 1.2 µM
Compound: O=C(NN=CC(O)C(O)C(O)C(O)CO)c1cc(-c2ccccc2F)[nH]n1 (stereo not drawn) [Compound 8b, 5-(2-Fluorophenyl)-N’-(2,3,4,5,6-pentahydroxyhexylidene)−1H-pyrazole-3-carbohydrazide]

Compound: O=C(NNC1OC(CO)C(O)C(O)C1O)c1cc(-c2ccccc2)on1 (stereo not drawn) [H, 5-phenyl-N’-(3,4,5-trihydroxy-6-(hydroxymethyl)tetrahydro-2H-pyran-2-yl)isoxazole-3-carbohydrazide]
IC50 [2]: 292 µM

IC50 [4]: 2.3 µM
Compound: COc1cccc(-c2cc(C(=O)NN=CC(O)C(O)C(O)C(O)CO)n[nH]2)c1 (stereo not drawn) [Compound 8k, 5-(3-Methoxyphenyl)-N’-(2,3,4,5,6-pentahydroxyhexylidene)−1H-pyrazole-3-carbohydrazide]

Compound: COc1ccc(/C=C/c2cc(O)cc(OC3OC(CO)C(O)C(O)C3O)c2)cc1O (stereo not drawn) [F, 2-(3-hydroxy-5-((E)−3-hydroxy-4-methoxystyryl)phenoxy)−6-(hydroxymethyl)tetrahydro-2H-pyran-3,4,5-triol]
bioavailability [9]: very low | toxic effects [9]: no toxic effects

Reference: publication PMC11929827 (Scientific Reports, 2025)
